Laboratory results as given in ChEMBL document CHEMBL4732181, “Pyrazolo[3,4-d]pyrimidine-based dual EGFR T790M/HER2 inhibitors: Design, synthesis, structure-activity relationship and biological activity as potential antitumor and anticonvulsant agents” (Eur J Med Chem, 2021).
Activity calls are given as the source filed them. The rule behind the calls is not given here.

Tests used:
Mus musculus [1] = test: Anticonvulsant activity against mouse model of LiCa/pilocarpine-induced status epilepticus assessed as alpha at 20 mg/kg, po for 10 days by EEG method relative to control; assay type: functional; details: time 10 day
Outline: (§1)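 Male mice (20-30 g), five per group, dosed orally once daily for 10 days. Status epilepticus was then induced with LiCa (3 mEq/kg i.p.), atropine sulfate (1 mg/kg i.p.) 30 min before pilocarpine, and pilocarpine HCl (300 mg/kg i.p.) 2 h after LiCa. Normal controls received oral distilled water. Comparators were untreated SE, phenytoin and lamotrigine. One-way ANOVA with Tukey post-hoc; mean ± SD.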

WI-38 = test: Cytotoxicity against human WI-38 cells assessed as reduction in cell viability after 48 hrs by MTT assay; assay type: cell-based; details: WI-38, 48 h
Outline: (§2)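 Cells from ATCC grown in DMEM with 10% FBS, insulin and 1% penicillin-streptomycin. Plated at 1.2-1.8 × 10,000 cells/well for 24 h, then exposed to compounds in DMSO vehicle for 48 h. MTT 0.5 mg/ml added for 2 h; absorbance read at 570 nm. Experiments run in triplicate.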

Mus musculus [2] = test: Anticonvulsant activity against mouse model of LiCa/pilocarpine-induced status epilepticus assessed as delta at 20 mg/kg, po for 10 days by EEG method relative to control; assay type: functional; details: time 10 day; outline: as §1
[3] = biological target: T1, Receptor tyrosine-protein kinase erbB-2 (Homo sapiens, UniProt P04626); test: Inhibition of HER2 (unknown origin) at 10 uM relative to control
Outline: (§3)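 Cell-free immunoassay kit measuring EGFR T790M/HER2 kinase inhibition. Percent inhibition screened at 10 µM. IC50 obtained from four concentrations (0.01-10 µM) by fitting E(%) = Emax/(1+[I]/ID50) to a dose-response curve. Mean of two independent replicates.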

Mus musculus [4] = test: Anticonvulsant activity against mouse model of LiCa/pilocarpine-induced status epilepticus assessed as total power at 20 mg/kg, po for 10 days by EEG method relative to control; assay type: functional; details: time 10 day; outline: as §1
Mus musculus [5] = test: Anticonvulsant activity against mouse model of LiCa/pilocarpine-induced status epilepticus assessed as total power density at 20 mg/kg, po for 10 days by EEG method relative to control; assay type: functional; details: time 10 day; outline: as §1
Mus musculus [6] = test: Anticonvulsant activity against mouse model of LiCa/pilocarpine-induced status epilepticus assessed as GABA level in brain at 20 mg/kg, po for 10 days by ELISA relative to control; assay type: functional; details: time 10 day; outline: as §1
Mus musculus [7] = test: Anticonvulsant activity against mouse model of LiCa/pilocarpine-induced status epilepticus assessed as power pV2 at 20 mg/kg, po for 10 days by EEG method relative to control; assay type: functional; details: time 10 day; outline: as §1
Mus musculus [8] = test: Anticonvulsant activity against mouse model of LiCa/pilocarpine-induced status epilepticus assessed as GSH level in brain at 20 mg/kg, po for 10 days by calorimetric method relative to control; assay type: functional; details: time 10 day; outline: as §1
Mus musculus [9] = test: Anticonvulsant activity against mouse model of LiCa/pilocarpine-induced status epilepticus assessed as spectral edge frequency at 20 mg/kg, po for 10 days by EEG method relative to control; assay type: functional; details: time 10 day; outline: as §1
Mus musculus [10] = test: Anticonvulsant activity against mouse model of LiCa/pilocarpine-induced status epilepticus assessed as mean power frequency at 20 mg/kg, po for 10 days by EEG method relative to control; assay type: functional; details: time 10 day; outline: as §1
[11] = biological target: T1, Receptor tyrosine-protein kinase erbB-2; test: Inhibition of HER2 (unknown origin); outline: as §3
Mus musculus [12] = test: Anticonvulsant activity against mouse model of LiCa/pilocarpine-induced status epilepticus assessed as amplitude density at 20 mg/kg, po for 10 days by EEG method relative to control; assay type: functional; details: time 10 day; outline: as §1
Mus musculus [13] = test: Anticonvulsant activity against mouse model of LiCa/pilocarpine-induced status epilepticus assessed as Glutamate level in brain at 20 mg/kg, po for 10 days by ELISA relative to control; assay type: functional; details: time 10 day; outline: as §1
Mus musculus [14] = test: Anticonvulsant activity against mouse model of LiCa/pilocarpine-induced status epilepticus assessed as theta at 20 mg/kg, po for 10 days by EEG method relative to control; assay type: functional; details: time 10 day; outline: as §1
Mus musculus [15] = test: Anticonvulsant activity against mouse model of LiCa/pilocarpine-induced status epilepticus assessed as MDA level in brain at 20 mg/kg, po for 10 days by calorimetric method relative to control; assay type: functional; details: time 10 day; outline: as §1
Mus musculus [16] = test: Anticonvulsant activity against mouse model of LiCa/pilocarpine-induced status epilepticus assessed as amplitude at 20 mg/kg, po for 10 days by EEG method relative to control; assay type: functional; details: time 10 day; outline: as §1
[17] = biological target: Epidermal growth factor receptor (Homo sapiens, UniProt P00533, T790M); test: Inhibition of EGFR T790M mutant (unknown origin)
MCF7 = test: Cytotoxicity against human MCF7 cells assessed as reduction in cell viability after 48 hrs by MTT assay; assay type: functional, cell-based; details: MCF7, 48 h; outline: as §2
HCT-116 [18] = test: Induction of apoptosis in human HCT-116 cells assessed as increase in Bax protein expression at IC50 concentration after 24 hrs by ELISA; assay type: functional
Outline: (§4)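 Cells treated at IC50 for 24 h and lysed in cell extraction buffer. Lysate diluted in standard diluent buffer and human caspase-3, -7, -9, Bax and Bcl-2 quantified by immunoassay kit (pg/mL). Fold change calculated against untreated control cells.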

HCT-116 [19] = test: Induction of apoptosis in human HCT-116 cells assessed as increase in caspace-7 protein expression at IC50 concentration after 24 hrs by ELISA; assay type: functional; outline: as §4
HCT-116 [20] = test: Induction of apoptosis in human HCT-116 cells assessed as late apoptotic cells at IC50 concentration after 24 hrs by annexin-V-FITC/PI staining based flow cytometric analysis (reference value: 1.31%); assay type: functional
HCT-116 [21] = test: Induction of apoptosis in human HCT-116 cells assessed as decrease in Bcl-2 protein expression at IC50 concentration after 24 hrs by ELISA; assay type: functional; outline: as §4
HCT-116 [22] = test: Induction of cell cycle arrest in human HCT-116 cells assessed as cell accumulation at S phase at IC50 concentration after 24 hrs by propidium iodide staining based flow cytometric analysis (reference value: 37.66%); assay type: functional
HCT-116 [23] = test: Induction of apoptosis in human HCT-116 cells assessed as increase in Bax/Bcl-2 ratio at IC50 concentration after 24 hrs by ELISA; assay type: functional, cell-based; outline: as §4
HCT-116 [24] = test: Induction of apoptosis in human HCT-116 cells assessed as increase in early apoptotic cells at IC50 concentration after 24 hrs by annexin-V-FITC/PI staining based flow cytometric analysis; assay type: functional
HCT-116 [25] = test: Induction of apoptosis in human HCT-116 cells assessed as increase in late apoptotic cells at IC50 concentration after 24 hrs by annexin-V-FITC/PI staining based flow cytometric analysis; assay type: functional
HCT-116 [26] = test: Induction of cell cycle arrest in human HCT-116 cells assessed as cell accumulation at G1 phase at IC50 concentration after 24 hrs by propidium iodide staining based flow cytometric analysis (reference value: 46.95%); assay type: functional
HCT-116 [27] = test: Induction of apoptosis in human HCT-116 cells assessed as increase in caspace-9 protein expression at IC50 concentration after 24 hrs by ELISA; assay type: functional; outline: as §4
HCT-116 [28] = test: Induction of cell cycle arrest in human HCT-116 cells assessed as cell accumulation at G2/M phase at IC50 concentration after 24 hrs by propidium iodide staining based flow cytometric analysis (reference value: 15.39%); assay type: functional
HCT-116 [29] = test: Induction of cell cycle arrest in human HCT-116 cells assessed as cell accumulation at pre-G1 phase at IC50 concentration after 24 hrs by propidium iodide staining based flow cytometric analysis (reference value: 2.02%); assay type: functional
HCT-116 [30] = test: Induction of cell cycle arrest in human HCT-116 cells assessed as cell increase in accumulation at G2/M phase at IC50 concentration after 24 hrs by propidium iodide staining based flow cytometric analysis; assay type: functional
HCT-116 [31] = test: Induction of apoptosis in human HCT-116 cells assessed as early apoptotic cells at IC50 concentration after 24 hrs by annexin-V-FITC/PI staining based flow cytometric analysis (reference value: 0.34%); assay type: functional
HCT-116 [32] = test: Induction of apoptosis in human HCT-116 cells assessed as increase in caspace-3 protein expression at IC50 concentration after 24 hrs by ELISA; assay type: functional; outline: as §4

T1 sequence (P04626 whole entry): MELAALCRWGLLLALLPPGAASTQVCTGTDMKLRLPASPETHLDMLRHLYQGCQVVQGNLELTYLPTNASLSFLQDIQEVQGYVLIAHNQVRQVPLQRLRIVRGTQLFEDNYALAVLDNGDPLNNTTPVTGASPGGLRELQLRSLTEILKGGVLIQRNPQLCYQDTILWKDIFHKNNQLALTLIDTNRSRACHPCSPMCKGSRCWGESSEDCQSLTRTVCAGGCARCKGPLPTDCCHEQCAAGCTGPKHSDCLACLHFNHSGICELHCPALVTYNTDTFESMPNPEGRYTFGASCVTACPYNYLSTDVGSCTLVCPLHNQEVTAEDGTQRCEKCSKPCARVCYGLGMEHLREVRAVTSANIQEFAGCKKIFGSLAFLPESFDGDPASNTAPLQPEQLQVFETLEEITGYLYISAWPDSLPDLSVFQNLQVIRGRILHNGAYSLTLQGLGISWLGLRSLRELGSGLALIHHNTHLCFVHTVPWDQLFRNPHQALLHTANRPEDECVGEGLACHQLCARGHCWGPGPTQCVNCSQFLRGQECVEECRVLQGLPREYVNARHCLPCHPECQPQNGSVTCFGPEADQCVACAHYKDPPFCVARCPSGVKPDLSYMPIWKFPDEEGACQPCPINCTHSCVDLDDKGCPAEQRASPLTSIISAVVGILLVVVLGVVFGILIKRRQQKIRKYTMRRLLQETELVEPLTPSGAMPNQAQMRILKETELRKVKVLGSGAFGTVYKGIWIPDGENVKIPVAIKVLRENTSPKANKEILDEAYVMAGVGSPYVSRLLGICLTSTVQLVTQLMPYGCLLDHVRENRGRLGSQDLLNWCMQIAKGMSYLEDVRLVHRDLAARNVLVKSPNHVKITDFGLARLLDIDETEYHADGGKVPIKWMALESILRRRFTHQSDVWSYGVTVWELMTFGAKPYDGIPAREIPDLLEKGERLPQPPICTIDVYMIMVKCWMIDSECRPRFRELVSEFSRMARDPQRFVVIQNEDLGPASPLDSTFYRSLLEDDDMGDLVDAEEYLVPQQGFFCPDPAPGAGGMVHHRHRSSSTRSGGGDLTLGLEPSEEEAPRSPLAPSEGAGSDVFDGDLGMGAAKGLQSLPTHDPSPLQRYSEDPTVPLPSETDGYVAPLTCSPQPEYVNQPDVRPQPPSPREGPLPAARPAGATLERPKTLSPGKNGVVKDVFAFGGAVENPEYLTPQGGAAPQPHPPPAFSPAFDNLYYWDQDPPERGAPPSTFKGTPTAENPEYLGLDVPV
Sequence of Epidermal growth factor receptor (P00533 25-1210 T790M limits assumed): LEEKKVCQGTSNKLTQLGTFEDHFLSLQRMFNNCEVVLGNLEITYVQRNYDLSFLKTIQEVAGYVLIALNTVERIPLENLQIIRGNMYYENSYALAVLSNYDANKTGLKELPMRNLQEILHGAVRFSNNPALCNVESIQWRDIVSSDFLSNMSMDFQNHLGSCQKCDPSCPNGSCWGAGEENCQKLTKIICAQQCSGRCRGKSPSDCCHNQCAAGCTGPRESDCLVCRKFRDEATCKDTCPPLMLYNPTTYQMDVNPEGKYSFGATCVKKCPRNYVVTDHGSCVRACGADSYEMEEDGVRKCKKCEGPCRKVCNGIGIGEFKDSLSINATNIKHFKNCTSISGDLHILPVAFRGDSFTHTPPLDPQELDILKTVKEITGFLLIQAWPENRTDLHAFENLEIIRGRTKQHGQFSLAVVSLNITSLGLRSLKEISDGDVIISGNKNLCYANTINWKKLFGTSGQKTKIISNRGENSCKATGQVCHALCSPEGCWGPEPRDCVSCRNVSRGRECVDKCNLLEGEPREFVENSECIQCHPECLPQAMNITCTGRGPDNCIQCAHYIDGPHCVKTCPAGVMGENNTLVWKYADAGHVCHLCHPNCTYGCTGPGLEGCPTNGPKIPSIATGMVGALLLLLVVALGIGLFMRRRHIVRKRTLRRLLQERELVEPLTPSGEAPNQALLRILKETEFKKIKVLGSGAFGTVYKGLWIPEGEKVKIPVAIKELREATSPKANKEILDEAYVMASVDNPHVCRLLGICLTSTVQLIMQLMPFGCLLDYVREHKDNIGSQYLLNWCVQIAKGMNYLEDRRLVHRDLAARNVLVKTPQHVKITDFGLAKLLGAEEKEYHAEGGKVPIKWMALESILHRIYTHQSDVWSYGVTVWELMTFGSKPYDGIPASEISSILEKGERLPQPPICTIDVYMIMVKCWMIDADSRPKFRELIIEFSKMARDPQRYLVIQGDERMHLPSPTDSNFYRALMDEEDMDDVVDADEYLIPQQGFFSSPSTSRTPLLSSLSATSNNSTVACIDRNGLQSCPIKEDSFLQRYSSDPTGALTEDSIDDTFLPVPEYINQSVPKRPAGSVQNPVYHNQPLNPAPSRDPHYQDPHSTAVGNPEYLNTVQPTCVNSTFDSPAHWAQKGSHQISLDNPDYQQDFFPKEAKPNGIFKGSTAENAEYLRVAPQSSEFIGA

Compound | inhibition [3] [%] | IC50 [11] [µM] | IC50 [17] [µM] | Activity (Mus musculus [1]) [%] | IC50 (WI-38) [µM] | Activity (Mus musculus [2]) [%] | Activity (Mus musculus [4]) [%] | Activity (Mus musculus [5]) [%] | Activity (Mus musculus [6]) [%] | Activity (Mus musculus [7]) [%] | Activity (Mus musculus [8]) [%] | Activity (Mus musculus [9]) [%] | Activity (Mus musculus [10]) [%] | Activity (Mus musculus [12]) [%] | Activity (Mus musculus [13]) [%] | Activity (Mus musculus [14]) [%] | Activity (Mus musculus [15]) [%] | Activity (Mus musculus [16]) [%] | other results
Cc1nn(-c2ccccc2)c2nc(CC(=O)N3NC(=O)/C(=C\c4ccccc4)N=C3c3ccccc3)[nH]c(=O)c12 | 83.6 | 0.872 | 0.656 | 33.49 | 0.0472 | 264.32 | 2.33 | 202.38 | 52.65 | 136.74 | 69.18 | -17.45 | -23.98 | 62.01 | -50.88 | 31.8 | -56.93 | 63.11 | 
Cc1nn(-c2ccccc2)c2nc(C(=O)N3NC(=O)/C(=C/c4ccc(Cl)cc4)N=C3c3ccccc3)[nH]c(=O)c12 |  |  |  | 18.91 | 0.0318 | 270.93 | 19.53 | 202.67 | 74.77 | 134.23 | 174.47 | -17.28 | -27.57 | 77.2 | -50.65 | 34.07 | -53.49 | 76 | IC50 (MCF7): 0.0443 µM
Cc1nn(-c2ccccc2)c2nc(C(=O)N3NC(=O)/C(=C/c4ccc(Cl)cc4)N=C3c3ccc(Cl)cc3)[nH]c(=O)c12 |  |  |  | 4.62 | 0.0193 | 313.77 | 37.32 | 233.86 | 74.49 | 225.84 | 144.08 | -21.45 | -37.61 | 54.1 | -57.79 | 41.15 | -63.24 | 89.78 | 

Now from value to compound, other results behind:

inhibition [3] [%] | IC50 [11] [µM] | IC50 [17] [µM] | Compound | Activity (Mus musculus [1]) [%] | IC50 (WI-38) [µM] | Activity (Mus musculus [2]) [%] | Activity (Mus musculus [4]) [%] | Activity (Mus musculus [5]) [%] | Activity (Mus musculus [6]) [%] | Activity (Mus musculus [7]) [%] | Activity (Mus musculus [8]) [%] | Activity (Mus musculus [9]) [%] | Activity (Mus musculus [10]) [%] | Activity (Mus musculus [12]) [%] | Activity (Mus musculus [13]) [%] | Activity (Mus musculus [14]) [%] | Activity (Mus musculus [15]) [%] | Activity (Mus musculus [16]) [%] | other results
54.5 | 11.2 |  | Cc1ccc(C2=N/C(=C\c3ccc(Cl)cc3)C(=O)NN2C(=O)c2nc3c(c(C)nn3-c3ccccc3)c(=O)[nH]2)cc1 | 13.75 | 0.0264 | 256.83 | 15.45 | 208.36 | 58.15 | 152.01 | 113.22 | -20.49 | -29.47 | 71.73 | -36.07 | 34.92 | -50.74 | 66.22 | 
72.6 | 0.634 | 0.422 | Cc1ccc(C2=N/C(=C/c3ccc(Cl)cc3)C(=O)NN2C(=O)Cc2nc3c(c(C)nn3-c3ccccc3)c(=O)[nH]2)cc1 | 31.95 | 0.0294 | 229.74 | 2.62 | 176.8 | 56.77 | 121.31 | 134.61 | -16.14 | -24.4 | 62.01 | -37.61 | 44.83 | -57.67 | 50.22 | fold change (FC) (HCT-116 [18]): 6.9; fold change (FC) (HCT-116 [19]): 20; Activity (HCT-116 [20]): 2.72%; fold change (FC) (HCT-116 [21]): 3.8; Activity (HCT-116 [22]): 31.42%; Activity (HCT-116 [23]): Active; fold change (FC) (HCT-116 [24]): 30.79; fold change (FC) (HCT-116 [25]): 2; Activity (HCT-116 [26]): 22.64%; fold change (FC) (HCT-116 [27]): 16.5; Activity (HCT-116 [28]): 45.94%; Activity (HCT-116 [29]): 17.35%; fold change (FC) (HCT-116 [30]): 2.98; Activity (HCT-116 [31]): 10.37%; fold change (FC) (HCT-116 [32]): 18.5
